In ChEMBL document CHEMBL1938372, “Design and synthesis of conformationally constrained inhibitors of non-nucleoside reverse transcriptase” (J Med Chem, 2011):
Converted amounts (≈) assume the structure as drawn. The source made the active and inactive calls. No cut-off for these calls is given here.

Tests used:
[1] = Volume of distribution in Beagle dog at 2 mg/kg, po and 1 mg/kg, iv; assay type: ADME, organism-based, Canis lupus familiaris; settings: in vivo
Summary of the method: (§1)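 PK in Sprague-Dawley rats (iv solution in DMSO via an indwelling jugular cannula, or oral suspension in aqueous methylcellulose/Methocel) and beagle dogs (iv and oral given crossover, same vehicles). Plasma levels by LC-MS. F from oral versus iv dose-normalized AUC. Average of at least two animals; rat values within 25% of the mean.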

[2] = system: Human immunodeficiency virus; test: Antiviral activity against wild type Human immunodeficiency virus assessed as inhibition of viral replication; assay type: functional, organism-based
[3] = system: Human immunodeficiency virus; test: Antiviral activity against Human immunodeficiency virus harboring reverse transcriptase K103N mutant assessed as inhibition of viral replication; assay type: functional, organism-based
Summary of the method: (§2)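 Phenosense cell culture assay against a panel of clinically derived RT mutant viruses in the presence of 10% FBS. IC50 is the compound concentration blocking 50% of viral replication. Each value is the average of two determinations.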

[4] = Solubility of the compound in water at pH 2; assay type: physicochemical
Summary of the method: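 Water solubility of the solid compound measured at pH 2 and at pH 7.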

[5] = system: Human immunodeficiency virus; test: Antiviral activity against Human immunodeficiency virus harboring reverse transcriptase K101E/Y181C/G190A triple mutant assessed as inhibition of viral replication; assay type: functional, organism-based; summary of the method: as §2
[6] = system: Human immunodeficiency virus; test: Antiviral activity against Human immunodeficiency virus expressing wild type reverse transcriptase infected in human MT4 cells by p24 antigen assay in the presence of 50% normal human serum; assay type: functional; settings: Human immunodeficiency virus 1, MT4; read-out: CIC95
Summary of the method: (§3)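 MT-4 human T-lymphoid cells in RPMI 1640 with either 10% FBS or 50% NHS; CIC95 taken as the concentration inhibiting virus spread/replication by >95%. Geometric mean of at least two determinations, individual values within 2-fold; SEM given when ≥3 determinations.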

[7] = target: Human immunodeficiency virus type 1 reverse transcriptase (Human immunodeficiency virus 1, UniProt Q72547, K103N); test: Inhibition of Human immunodeficiency virus reverse transcriptase K103N mutant by SPA assay
Summary of the method: (§4)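 Recombinant HIV-1 RT polymerase scintillation proximity assay run with mutant enzyme, reported as Ki (nM). Values are geometric means of at least two determinations, each within 2-fold of the mean; SEM is given where there were ≥3 determinations.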

[8] = system: Human immunodeficiency virus; test: Antiviral activity against multidrug-resistant Human immunodeficiency virus assessed as inhibition of viral replication; assay type: functional, organism-based; summary of the method: as §2
[9] = Bioavailability in Beagle dog at 2 mg/kg, po and 1 mg/kg, iv; assay type: ADME, organism-based, Canis lupus familiaris; settings: in vivo; summary of the method: as §1
[10] = system: Human immunodeficiency virus; test: Antiviral activity against Human immunodeficiency virus harboring reverse transcriptase Y181C mutant assessed as inhibition of viral replication; assay type: functional, organism-based; summary of the method: as §2
[11] = Plasma clearance in Sprague-Dawley rat at 10 mg/kg, po and 2 mg/kg, iv; assay type: ADME, organism-based; summary of the method: as §1
[12] = system: Human immunodeficiency virus; test: Antiviral activity against Human immunodeficiency virus expressing reverse transcriptase K103N mutant infected in human MT4 cells by p24 antigen assay in the presence of 10% FBS; assay type: functional; settings: Human immunodeficiency virus 1, MT4; read-out: CIC95
Summary of the method: (§5)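 Antiviral spread assay in MT-4 human T-lymphoid cells kept in RPMI 1640 with 10% FBS. Value is the CIC95, the concentration inhibiting virus replication by >95%. Reported as the geometric mean of at least two determinations, all within 2-fold of the mean. Cytotoxicity was checked up to the assay upper limit of 8.3 μM.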

[13] = system: Human immunodeficiency virus; test: Antiviral activity against Human immunodeficiency virus expressing reverse transcriptase Y181C mutant infected in human MT4 cells by p24 antigen assay in the presence of 10% FBS; assay type: functional; settings: Human immunodeficiency virus 1, MT4; read-out: CIC95; summary of the method: as §5
Rattus norvegicus = test: Dose normalised AUC in Sprague-Dawley rat at 10 mg/kg, po by LC-MS analysis; assay type: ADME, organism-based; set-up: dose 10 mg/kg, route oral; settings: in vivo; summary of the method: as §1
[14] = Half life in Sprague-Dawley rat at 10 mg/kg, po and 2 mg/kg, iv; assay type: ADME, organism-based; settings: in vivo; summary of the method: as §1
[15] = Bioavailability in Sprague-Dawley rat at 10 mg/kg, po and 2 mg/kg, iv; assay type: ADME, organism-based; settings: in vivo; summary of the method: as §1
[16] = Volume of distribution in Sprague-Dawley rat at 10 mg/kg, po and 2 mg/kg, iv; assay type: ADME, organism-based; settings: in vivo; summary of the method: as §1
[17] = Plasma clearance in Beagle dog at 2 mg/kg, po and 1 mg/kg, iv; assay type: ADME, organism-based, Canis lupus familiaris; summary of the method: as §1
[18] = target: Human immunodeficiency virus type 1 reverse transcriptase (Human immunodeficiency virus 1, UniProt Q72547, Y181C); test: Inhibition of Human immunodeficiency virus reverse transcriptase Y181C mutant by SPA assay; summary of the method: as §4
[19] = system: Human immunodeficiency virus; test: Antiviral activity against Human immunodeficiency virus expressing wild type reverse transcriptase infected in human MT4 cells by p24 antigen assay in the presence of 10% FBS; assay type: functional; settings: Human immunodeficiency virus 1, MT4; read-out: CIC95; summary of the method: as §3
MT4 = test: Cytotoxicity against human MT4 cells up to 8.3 uM; assay type: cell-based
Summary of the method: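 MT-4 cells in RPMI 1640 with 10% FBS or 50% NHS, run alongside the antiviral CIC95 assay; cytotoxicity checked up to the assay upper limit of 8.3 μM.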

[20] = Inhibition of Human immunodeficiency virus reverse transcriptase by SPA assay
[21] = system: Human immunodeficiency virus; test: Antiviral activity against Human immunodeficiency virus harboring reverse transcriptase K101E/G190A double mutant assessed as inhibition of viral replication; assay type: functional, organism-based; summary of the method: as §2
[22] = system: Human immunodeficiency virus; test: Antiviral activity against Human immunodeficiency virus harboring reverse transcriptase K103N/Y181C/G190A triple mutant assessed as inhibition of viral replication; assay type: functional, organism-based; summary of the method: as §2
[23] = system: Human immunodeficiency virus; test: Antiviral activity against Human immunodeficiency virus harboring reverse transcriptase Y188L mutant assessed as inhibition of viral replication; assay type: functional, organism-based; summary of the method: as §2
[24] = system: Human immunodeficiency virus; test: Antiviral activity against Human immunodeficiency virus harboring reverse transcriptase G190A mutant assessed as inhibition of viral replication; assay type: functional, organism-based; summary of the method: as §2
[25] = system: Human immunodeficiency virus; test: Antiviral activity against Human immunodeficiency virus harboring reverse transcriptase V106A/G190A/F227L triple mutant assessed as inhibition of viral replication; assay type: functional, organism-based; summary of the method: as §2
[26] = system: Human immunodeficiency virus; test: Antiviral activity against Human immunodeficiency virus harboring reverse transcriptase L100l mutant assessed as inhibition of viral replication; assay type: functional, organism-based; summary of the method: as §2
Canis familiaris [27] = test: Dose normalised AUC in Beagle dog at 2 mg/kg, po by LC-MS analysis; assay type: ADME, organism-based, Canis lupus familiaris; set-up: dose 2 mg/kg, route oral; settings: in vivo; summary of the method: as §1
[28] = system: Human immunodeficiency virus; test: Antiviral activity against Human immunodeficiency virus harboring reverse transcriptase G190S mutant assessed as inhibition of viral replication; assay type: functional, organism-based; summary of the method: as §2
[29] = system: Human immunodeficiency virus; test: Antiviral activity against Human immunodeficiency virus harboring reverse transcriptase L100l/K103N/P225P/H triple mutant assessed as inhibition of viral replication; assay type: functional, organism-based; summary of the method: as §2
[30] = Half life in Beagle dog at 2 mg/kg, po and 1 mg/kg, iv; assay type: ADME, organism-based, Canis lupus familiaris; settings: in vivo; summary of the method: as §1
[31] = system: Human immunodeficiency virus; test: Antiviral activity against Human immunodeficiency virus harboring reverse transcriptase K103N/P225H double mutant assessed as inhibition of viral replication; assay type: functional, organism-based; summary of the method: as §2
[32] = Bioavailability in Beagle dog at 1 mg/kg, po and 0.25 mg/kg, iv; assay type: ADME, organism-based, Canis lupus familiaris; settings: in vivo; summary of the method: as §1
Canis familiaris [33] = test: Dose normalised AUC in Beagle dog at 1 mg/kg, po by LC-MS analysis; assay type: ADME, organism-based, Canis lupus familiaris; set-up: dose 1 mg/kg, route oral; settings: in vivo; summary of the method: as §1
[34] = Plasma clearance in Beagle dog at 0.125 mg/kg, iv; assay type: ADME, organism-based, Canis lupus familiaris; set-up: dose 0.125 mg/kg, route intravenous; summary of the method: as §1
[35] = Volume of distribution in Beagle dog at 0.125 mg/kg, iv; assay type: ADME, organism-based, Canis lupus familiaris; set-up: dose 0.125 mg/kg, route intravenous; settings: in vivo; summary of the method: as §1
[36] = Half life in Beagle dog at 0.125 mg/kg, iv; assay type: ADME, organism-based, Canis lupus familiaris; set-up: dose 0.125 mg/kg, route intravenous; settings: in vivo; summary of the method: as §1

Row | SMILES | solubility [4] [µg/mL] | IC95 [6] [µM] | Ki [7] [nM] | clearance [11] [mL/min/kg] | IC95 [12] [µM] | IC95 [13] [µM] | AUC/dose (Rattus norvegicus) [µM·h] | half-life [14] [min] | bioavailability [15] [%] | Vd [16] [L/kg] | Ki [18] [nM] | IC95 [19] [µM] | Activity (MT4) | Ki [20] [nM] | other results
1 | N#Cc1cc(Cl)cc(Oc2c(Cl)ccc3c2cnn3Cc2n[nH]c3ncccc23)c1 [MK-6186] | < 0.1 | 0.064 | 0.58 | 18 | 0.015 | 0.058 | 1.6 | 456 | 76 | 10.5 | 0.6 | 0.011 | Non-toxic | 0.34 | Vd [1]: 6 L/kg; inhibition [2]: Active; inhibition [3]: Active; inhibition [5]: Active; inhibition [8]: Active; bioavailability [9]: 48%; inhibition [10]: Active; clearance [17]: 6.1 mL/min/kg; inhibition [21]: Active; inhibition [22]: Active; inhibition [23]: inactive; inhibition [24]: Active; inhibition [25]: inactive; inhibition [26]: Active; AUC/dose (Canis familiaris [27]): 2.3 µM·h; inhibition [28]: Active; inhibition [29]: Active; half-life [30]: 768 min; inhibition [31]: Active
2 | N#Cc1cc(Cl)cc(Oc2c(Cl)ccc3c2ncn3Cc2n[nH]c3ncccc23)c1 | 10 (≈ 23 µM) | 0.39 | 5.3 | 25.6 | 0.066 | 0.32 | 0.56 | 144 | 36 | 3.3 | 3.3 | 0.023 | Non-toxic | 2 | Vd [1]: 0.37 L/kg; clearance [17]: 2.2 mL/min/kg; half-life [30]: 768 min
3 | Cc1nc2c(Oc3cc(Cl)cc(C#N)c3)c(Cl)ccc2n1Cc1n[nH]c2ncccc12 |  | > 0.833 | > 600 |  |  |  |  |  |  |  | > 300 | > 0.833 | Non-toxic | > 300 | 
4 | N#Cc1cc(Cl)cc(Oc2cc(OCc3n[nH]c4ncccc34)ccc2Cl)c1 | < 0.1 | 0.052 | 0.22 |  | 0.015 | 0.022 | 0.1 |  | 7.5 |  | 0.23 | 0.01 | Non-toxic | 0.12 | bioavailability [32]: 3%; AUC/dose (Canis familiaris [33]): 0.14 µM·h
5 | N#Cc1cc(Cl)cc(Oc2c(Cl)ccc3c2c(Cl)nn3Cc2n[nH]c3ncccc23)c1 |  | > 5 | 28 |  | > 2 | > 2 |  |  |  |  | 42 | > 0.5 | Non-toxic | 46 | 
6 | N#Cc1cc(Cl)cc(Oc2cc(NCc3n[nH]c4ncccc34)c(N)cc2Cl)c1 |  |  | 3.8 |  | 0.04 |  |  |  |  |  | 3.3 | 0.024 | Non-toxic | 2.3 | 
7 | N#Cc1cc(Cl)cc(Oc2c(Cl)ccc3c2nnn3Cc2n[nH]c3nc(N)ccc23)c1 |  | 0.036 | 0.94 | 11.9 | 0.0058 | 0.037 | 0.02 | 282 | < 1 | 4.4 | 1.2 | 0.003 | Non-toxic | 1.1 | clearance [34]: 2.2 mL/min/kg; Vd [35]: 0.65 L/kg; half-life [36]: 768 min
